Active and inactive are the calls of the source. The calls are words filed in the database; no cut-off is given here.
Experiments:
RAW264.7 [1] = test: Antiinflammatory activity in mouse RAW264.7 cells assessed as inhibition of LPS-stimulated nitric oxide production preincubated for 2 hrs followed by LPS stimulation for 24 hrs by Griess reagent based assay; type: functional, cell-based; conditions: for inhibition: time 26.0 hrs
In short: (§1)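 RAW264.7 cells pretreated 2 h with compound, then LPS (500 ng/mL) 24 h. Nitrite in culture supernatant measured with Griess reagent (1% sulfanilamide in 5% H3PO4, 0.1% N-(1-naphthyl)ethylenediamine dihydrochloride). Inhibition % as mean ± SEM of triplicates; negative values denote enhancement of NO.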

RAW264.7 [2] = test: Antiinflammatory activity in mouse RAW264.7 cells assessed as inhibition of LPS-stimulated nitric oxide production at 10 uM preincubated for 2 hrs followed by LPS stimulation for 24 hrs by Griess reagent based assay relative to control; type: functional; conditions: time 26 hrs; in short: as §1
RAW264.7 [3] = test: Antiinflammatory activity in mouse RAW264.7 cells assessed as inhibition of LPS-stimulated nitric oxide production at 20 uM preincubated for 2 hrs followed by LPS stimulation for 24 hrs by Griess reagent based assay relative to control; type: functional; conditions: time 26 hrs; in short: as §1
RAW264.7 [4] = test: Antiinflammatory activity in mouse RAW264.7 cells assessed as inhibition of nitric oxide production incubated for 2 hrs by Griess reagent based assay; type: functional, cell-based; in short: as §1
RAW264.7 [5] = test: Antiinflammatory activity in LPS-stimulated mouse RAW264.7 cells assessed as reduction in iNOS level at 10 to 30 uM preincubated for 2 hrs followed by LPS stimulation for 20 hrs by Western blot analysis; type: functional, cell-based; conditions: dose 10-30 µM, time 22.0 hrs
In short: (§2)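 RAW264.7 cells pretreated 2 h with compound, then LPS (200 ng/mL) for 20 h. iNOS and COX-2 protein assessed by Western blot.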

RAW264.7 [6] = test: Antiinflammatory activity in LPS-stimulated mouse RAW264.7 cells assessed as reduction in COX-2 level at 10 to 30 uM preincubated for 2 hrs followed by LPS stimulation for 20 hrs by Western blot analysis; type: functional, cell-based; conditions: dose 10-30 µM, time 22.0 hrs; in short: as §2
Mus musculus [7] = organism: Mus musculus; test: Antiinflammatory activity in DNCB-stimulated atopic dermatitis BALB/c mouse model assessed as reduction in dermal thickness of ear at 0.5 % pretreated for 30 mins followed by DNCB re-treatment measured after 3 hrs by H and E staining based microscopic analysis; type: functional, organism-based; conditions: time 3.5 hrs
In short: (§3)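 DNCB-induced atopic dermatitis model in mouse ears, lesions peaking day 7 after sensitization; test agent applied at 0.5%. Ear thickness measured daily with a digimatic micrometer; ear lesions photographed. Ear specimens H&E-stained and examined microscopically for epidermal and dermal thickness and inflammatory cell infiltration. Mean ± SEM.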

RAW264.7 [8] = test: Antiinflammatory activity in LPS-stimulated mouse RAW264.7 cells assessed as inhibition in IL-6 level at 3 to 30 uM preincubated for 2 hrs followed by LPS stimulation for 24 hrs by ELISA; type: functional, cell-based; conditions: dose 3-30 µM, time 26.0 hrs
In short: (§4)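 RAW264.7 macrophages pretreated 2 h with compound, or Bay11-7082 as positive control, then LPS (500 ng/mL) for 24 h. IL-6, IL-1β and TNF-α in supernatants quantified by ELISA. Mean ± SEM.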

[9] = target: TLR4-MyD88 (Mus musculus) (UniProt Q9QUK6+P22366); test: Inhibition of TLR4-MyD88 interaction in mouse RAW264.7 cells at 30 uM preincubated for 2 hrs followed by LPS stimulation for 24 hrs by co-immunoprecipitation analysis; type: cell-based; conditions: time 26.0 hrs
In short: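 RAW264.7 cells treated with compound at 30 μM for 2 h, then LPS (500 ng/mL) for 24 h. Lysates immunoprecipitated with MyD88- or TLR4-specific antibodies on protein A/G agarose beads; immunocomplexes probed by Western blot for TLR4 or MyD88.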

Mus musculus [10] = organism: Mus musculus; test: Antiinflammatory activity in DNCB-stimulated atopic dermatitis BALB/c mouse model assessed as reduction in infiltration of inflammatory cells of ear at 0.5 % pretreated for 30 mins followed by DNCB re-treatment measured after 3 hrs by H and E staining based microscopic analysis; type: functional, organism-based; conditions: time 3.5 hrs; in short: as §3
Mus musculus [11] = organism: Mus musculus; test: Antiinflammatory activity in DNCB-stimulated atopic dermatitis BALB/c mouse model assessed as reduction in ear swelling at 0.5 % pretreated for 30 mins followed by DNCB re-treatment measured after 3 hrs; type: functional, organism-based; conditions: time 3.5 hrs; in short: as §3
HEK-293T [12] = test: Cytotoxicity against HEK293T cells at 3 to 30 uM by MTS assay; type: toxicity, cell-based; conditions: human, dose 3-30 µM
In short: (§5)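 MTS viability assay in RAW264.7 and 293T cells at 3, 10 and 30 μM.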

RAW264.7 [13] = test: Cytotoxicity against mouse RAW264.7 cells at 3 to 30 uM by MTS assay; type: toxicity, cell-based; conditions: raw264.7, 30 µM, dose 3-30 µM; in short: as §5
RAW264.7 [14] = test: Antiinflammatory activity in LPS-stimulated mouse RAW264.7 cells assessed as inhibition in TNF-alpha level at 3 to 30 uM preincubated for 2 hrs followed by LPS stimulation for 24 hrs by ELISA; type: functional, cell-based; conditions: dose 3-30 µM, time 26.0 hrs; in short: as §4
Mus musculus [15] = organism: Mus musculus; test: Antiinflammatory activity in DNCB-stimulated atopic dermatitis BALB/c mouse model assessed as reduction in epidermal thickness of ear at 0.5 % pretreated for 30 mins followed by DNCB re-treatment measured after 3 hrs by H and E staining based microscopic analysis; type: functional, organism-based; conditions: time 3.5 hrs; in short: as §3
RAW264.7 [16] = test: Antiinflammatory activity in mouse RAW264.7 cells assessed as inhibition of NF-kappaB translocation from cytosol to nucleus at 30 uM preincubated for 2 hrs followed by LPS stimulation for 2 hrs by immunofluorescence staining analysis; type: functional, cell-based; conditions: time 4.0 hrs
In short: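 RAW264.7 cells in glass chamber wells overnight, treated 2 h with compound (30 μM) or Bay (20 μM), then LPS for 2 h. Immunostained for NF-κB p65 with Alexa Fluor 488 secondary; nuclei counterstained with DAPI in antifade medium; fluorescence imaging.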

RAW264.7 [17] = test: Antiinflammatory activity in LPS-stimulated mouse RAW264.7 cells assessed as inhibition in IL-1beta level at 3 to 30 uM preincubated for 2 hrs followed by LPS stimulation for 24 hrs by ELISA; type: functional, cell-based; conditions: dose 3-30 µM, time 26.0 hrs; in short: as §4
Mus musculus [18] = organism: Mus musculus; test: Antiinflammatory activity in DNCB-stimulated atopic dermatitis BALB/c mouse model assessed as reduction in skin lesion at 0.5 % pretreated for 30 mins followed by DNCB re-treatment measured after 3 hrs; type: functional, organism-based; conditions: time 3.5 hrs; in short: as §3
HEK-293T [19] = test: Antiinflammatory activity in HEK293T cells transfected with NF-kappaB (unknown origin) assessed as inhibition in NF-kB transcription at 3 to 30 uM preincubated for 2 hrs followed by PMA stimulation for 24 hrs by SEAP reporter gene based Quanti-blue assay; type: functional, cell-based; conditions: Homo sapiens, dose 3-30 µM, time 26.0 hrs
In short: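 293T cells on poly-D-lysine-coated wells transfected overnight with pNF-κB-SEAP. Treated with compound for 2 h, then PMA (50 ng/mL) for 24 h. Bay 11-7082 (20 μM) served as NF-κB inhibitor control. SEAP activity read with QUANTI-Blue. Mean ± SEM.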

Chain of TLR4-MyD88 (Mus musculus) (P22366 whole entry, looked up): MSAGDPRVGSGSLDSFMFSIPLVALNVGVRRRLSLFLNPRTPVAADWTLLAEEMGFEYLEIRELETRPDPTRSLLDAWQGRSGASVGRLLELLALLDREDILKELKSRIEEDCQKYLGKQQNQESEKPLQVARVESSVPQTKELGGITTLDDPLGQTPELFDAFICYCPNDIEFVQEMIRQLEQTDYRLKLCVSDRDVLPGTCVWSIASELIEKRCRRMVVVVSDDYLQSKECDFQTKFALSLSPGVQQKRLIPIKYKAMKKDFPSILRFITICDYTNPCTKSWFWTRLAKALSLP
Chain of TLR4-MyD88 (Mus musculus) (Q9QUK6 whole entry, looked up): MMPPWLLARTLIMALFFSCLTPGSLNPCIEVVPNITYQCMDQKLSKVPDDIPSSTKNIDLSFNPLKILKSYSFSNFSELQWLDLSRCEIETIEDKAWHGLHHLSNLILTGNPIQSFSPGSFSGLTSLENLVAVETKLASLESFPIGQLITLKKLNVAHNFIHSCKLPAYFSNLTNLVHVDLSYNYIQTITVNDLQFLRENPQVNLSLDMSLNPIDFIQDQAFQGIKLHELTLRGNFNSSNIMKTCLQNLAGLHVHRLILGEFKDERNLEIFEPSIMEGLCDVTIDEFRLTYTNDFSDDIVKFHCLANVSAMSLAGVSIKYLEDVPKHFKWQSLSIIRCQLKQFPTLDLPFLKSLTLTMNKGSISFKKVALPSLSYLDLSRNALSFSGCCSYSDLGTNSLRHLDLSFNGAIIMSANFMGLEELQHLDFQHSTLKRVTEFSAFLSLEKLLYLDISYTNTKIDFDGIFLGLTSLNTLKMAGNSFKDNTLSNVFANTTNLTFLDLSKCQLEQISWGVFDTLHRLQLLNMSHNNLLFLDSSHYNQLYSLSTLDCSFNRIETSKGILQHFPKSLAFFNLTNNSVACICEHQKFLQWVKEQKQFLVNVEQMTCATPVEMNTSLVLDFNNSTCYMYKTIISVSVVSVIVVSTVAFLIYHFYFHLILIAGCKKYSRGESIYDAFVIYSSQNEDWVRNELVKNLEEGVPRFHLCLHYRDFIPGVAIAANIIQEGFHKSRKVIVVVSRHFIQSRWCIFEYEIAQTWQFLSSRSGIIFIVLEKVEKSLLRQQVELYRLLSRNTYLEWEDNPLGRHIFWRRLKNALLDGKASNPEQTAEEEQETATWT

Row | SMILES | inhibition at 10 µM (RAW264.7 [2]) | inhibition at 20 µM (RAW264.7 [3]) | further results
1 | Nc1nc(Cl)nc2c1ncn2C/C=C/c1ccccc1 | -5.27% | 2.46% | inhibition (RAW264.7 [1]): inactive; inhibition (RAW264.7 [4]): inactive
2 | CNc1ncnc2c1ncn2C/C=C/c1ccc(F)cc1 | 0.97% | 2.9% | –
3 | Nc1nc(Cl)nc2c1ncn2CC1CC1c1ccc(F)cc1 (stereo not given) | -6.22% | 1.56% | inhibition (RAW264.7 [1]): inactive; inhibition (RAW264.7 [4]): inactive
4 | Cc1ccc(/C=C/Cn2cnc3c(Cl)ncnc32)cc1 | 13.5% | 12.1% | –
5 | CNc1ncnc2c1ncn2C/C=C/c1ccc(C)cc1 | -7% | -15.7% | inhibition (RAW264.7 [1]): inactive; inhibition (RAW264.7 [4]): inactive
6 | CNc1nc(Cl)nc2c1ncn2C/C=C/c1ccc(C)cc1 | 28.4% | 34.6% | –
7 | Nc1ncnc2c1ncn2C/C=C/c1ccc(F)cc1 | -17.1% | -19.3% | inhibition (RAW264.7 [1]): inactive; inhibition (RAW264.7 [4]): inactive
8 | CNc1nc(Cl)nc2c1ncn2CC1CC1c1ccc(F)cc1 (stereo not given) | 11.2% | 11.9% | –
9 | Nc1nc(Cl)nc2c1ncn2C/C=C/c1ccc(F)cc1 | 13.9% | 24.1% | –
10 | CNc1ncnc2c1ncn2C/C=C/c1ccccc1 | 19.3% | 33.4% | –
11 | Cc1ccc(/C=C/Cn2cnc3c(N)nc(Cl)nc32)cc1 | 11.9% | 11.2% | –
12 | Nc1ncnc2c1ncn2C/C=C/c1ccccc1 | -3.38% | -13.3% | inhibition (RAW264.7 [1]): inactive; inhibition (RAW264.7 [4]): inactive
13 | Cc1ccc(/C=C/Cn2cnc3c(Cl)nc(Cl)nc32)cc1 | 31.9% | 60.4% | Activity (RAW264.7 [5]): Active; IC50 (RAW264.7 [1]): 6.4 µM; Activity (RAW264.7 [6]): Active; Activity (Mus musculus [7]): Active; inhibition (RAW264.7 [8]): Active; inhibition [9]: Active; Activity (Mus musculus [10]): Active; Activity (Mus musculus [11]): Active; Activity (HEK-293T [12]): Non-Toxic; Activity (RAW264.7 [13]): Non-Toxic; inhibition (RAW264.7 [14]): Active; Activity (Mus musculus [15]): Active; inhibition (RAW264.7 [16]): Active; inhibition (RAW264.7 [17]): Active; Activity (Mus musculus [18]): Active; inhibition (HEK-293T [19]): Active
14 | Cc1ccc(/C=C/Cn2cnc3c(N)ncnc32)cc1 | 0.48% | -7.73% | inhibition (RAW264.7 [1]): inactive; inhibition (RAW264.7 [4]): inactive
15 | ONc1nc(Cl)nc2c1ncn2C/C=C/c1ccc(F)cc1 | 4.59% | 17.6% | –
16 | Cc1ccc(/C=C/Cn2cnc3c(NO)nc(Cl)nc32)cc1 | 36.8% | 40.9% | –
17 | Clc1nc(Cl)c2ncn(C/C=C/c3ccccc3)c2n1 | 22.2% | 34.7% | –
18 | ONc1nc(Cl)nc2c1ncn2C/C=C/c1ccccc1 | 57.4% | 51.2% | –
19 | Oc1ccc(/C=C/c2cc(O)cc(O)c2)cc1 [RESVERATROL] | 26.6% | 38.6% | IC50 (RAW264.7 [1]): 26.4 µM; Activity (HEK-293T [12]): Non-Toxic; Activity (RAW264.7 [13]): Non-Toxic
20 | Cc1ccc(/C=C/Cn2cnc3c(Cl)nc(F)nc32)cc1 | 31.1% | 60.5% | –
21 | CNc1nc(Cl)nc2c1ncn2C/C=C/c1ccccc1 | 26.8% | 34.7% | –
22 | Cc1ccc(/C=C/Cn2cnc3c(F)nc(F)nc32)cc1 | 5.88% | 12.1% | –
23 | Clc1ncnc2c1ncn2C/C=C/c1ccccc1 | 15.1% | 14.8% | –
24 | CNc1nc(Cl)nc2c1ncn2C/C=C/c1ccc(F)cc1 | 28.2% | 36.5% | –
25 | Fc1ccc(/C=C/Cn2cnc3c(Cl)nc(Cl)nc32)cc1 | 29.3% | 40.5% | –
26 | Fc1ccc(/C=C/Cn2cnc3c(Cl)ncnc32)cc1 | 11.6% | 30.2% | –
27 | Fc1ccc(C2CC2Cn2cnc3c(Cl)nc(Cl)nc32)cc1 (stereo not given) | 4.11% | 17.1% | –

Source: ChEMBL document CHEMBL5390324, “Synthesis of 9-Cinnamyl-9H-purine Derivatives as Novel TLR4/MyD88/NF-κB Pathway Inhibitors for Anti-inflammatory Effects” (ACS Med Chem Lett, 2023)
